Legend:
[1] = test system: Rat; assay: concentration in brain after dosing; details: 2 h; dosed: 76231-76-0; 3.0 mg/kg; iv; Female; F344
[2] = test system: Rat; assay: concentration in plasma after dosing; details: 6 h; dosed: alpha-Thujone; 25 mg/kg; oral; Male; Harlan Sprague Dawley
[3] = test system: Rat; assay: concentration in brain after dosing; details: 5 min; dosed: alpha-Thujone; 25 mg/kg; oral; Male; Harlan Sprague Dawley
[4] = test system: Rat; assay: concentration in brain after dosing; details: 5 min; dosed: alpha-Thujone; 50 mg/kg; oral; Female; Harlan Sprague Dawley
[5] = test system: Rat; assay: concentration in plasma after dosing; details: 0.5 h; dosed: alpha-Thujone; 25 mg/kg; oral; Male; Harlan Sprague Dawley
[6] = test system: Rat; assay: concentration in plasma after dosing; details: 5 min; dosed: alpha-Thujone; 25 mg/kg; oral; Male; Harlan Sprague Dawley
[7] = test system: Rat; assay: concentration in plasma after dosing; details: 3 h; dosed: alpha-Thujone; 25 mg/kg; oral; Female; Harlan Sprague Dawley
[8] = test system: Rat; assay: concentration in plasma after dosing; details: 6 h; dosed: alpha-Thujone; 50 mg/kg; oral; Female; Harlan Sprague Dawley
[9] = test system: Rat; assay: concentration in plasma after dosing; details: 2 h; dosed: Pyridine; 25 mg/kg; oral; Female; Harlan Sprague-Dawley
[10] = test system: Rat; assay: concentration in plasma after dosing; details: dosed: Pyridine, 5 mg/kg, oral, Male, F344
[11] = test system: Rat; assay: concentration in plasma after dosing; details: 20 min; dosed: Pyridine; 10 mg/kg; iv; Male; F344
[12] = test system: Rat; assay: concentration in plasma after dosing; details: 10 min; dosed: Pyridine; 10 mg/kg; oral; Male; F344
[13] = test system: Rat; assay: concentration in plasma after dosing; details: 2 h; dosed: Pyridine; 5 mg/kg; oral; Male; F344
[14] = test system: Rat; assay: concentration in plasma after dosing; details: 2 h; dosed: Pyridine; 5 mg/kg; iv; Male; F344
[15] = test system: Rat; assay: concentration in plasma after dosing; details: dosed: Methyleugenol, 37 mg/kg, oral, Male, F344/N
[16] = test system: Rat; assay: concentration in plasma after dosing; details: dosed: Methyleugenol, 37 mg/kg, iv, Female, F344
[17] = test system: Rat; assay: concentration in plasma after dosing; details: dosed: Methyleugenol, 37 mg/kg, oral, Male, F344/N; remark: listed apart in the source
[18] = test system: human; assay: concentration in blood after dosing; negative times count back from the end of exposure; details: dosed: trichloroethylene, 100 ppm, inhalation, duration: 6 hr, female
Method in brief: (§1)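 A PubMed search, classifier screening and manual review identified published in vivo toxicokinetic studies, which together with two structured collections supplied concentration-versus-time and amount-versus-time points. Points were mostly digitised from plot screenshots with WebPlotDigitizer, otherwise copied from tables. Dose, route, subject details and medium were hand-curated from each paper, and sampling and analytical methods are those of the sources, often unreported.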

[19] = test system: Rat; assay: concentration in plasma after dosing; details: 0.5 h; dosed: Primidone; 130 mg/kg; oral; Female; F344
[20] = test system: Rat; assay: concentration in plasma after dosing; details: 0.5 h; dosed: Primidone; 80 mg/kg; oral; Female; Harlan Sprague-Dawley
[21] = test system: Rat; assay: concentration in plasma after dosing; details: 0.25 h; dosed: Primidone; 30 mg/kg; oral; Female; F344
[22] = test system: Rat; assay: concentration in plasma after dosing; details: 10 min; dosed: 2-Hydroxy-4-methoxybenzophenone; 100 mg/kg; oral; Male; F344
[23] = test system: Mouse; assay: concentration in plasma after dosing; details: 0.25 h; dosed: 2-Hydroxy-4-methoxybenzophenone; 50 mg/kg; iv; Female; B6C3F1
[24] = test system: Mouse; assay: concentration in plasma after dosing; details: 2 h; dosed: 2-Hydroxy-4-methoxybenzophenone; 250 mg/kg; oral; Male; B6C3F1
[25] = test system: Mouse; assay: concentration in plasma after dosing; details: 2 h; dosed: 2-Hydroxy-4-methoxybenzophenone; 50 mg/kg; iv; Female; B6C3F1
[26] = test system: Rat; assay: concentration in plasma after dosing; details: 0.25 h; dosed: 2-Hydroxy-4-methoxybenzophenone; 500 mg/kg; oral; Male; F344
[27] = test system: Mouse; assay: concentration in plasma after dosing; details: 2.5 min; dosed: 2,4-Dichlorophenoxyacetic acid; 1.0 mg/kg; oral; Male; B6C3F1
[28] = test system: Hamster; assay: concentration in plasma after dosing; details: dosed: 2,4-Dichlorophenoxyacetic acid, 8.0 mg/kg, oral, Male, Syrian Golden
Method in brief: as §1

[29] = test system: Rat; assay: concentration in kidney after dosing; details: 192 h; dosed: Perfluorohexane-1-sulphonic acid – potassium salt; 16 mg/kg; oral; Female; F344
[30] = test system: Rat; assay: concentration in brain after dosing; details: 24 h; dosed: Perfluorohexane-1-sulphonic acid – potassium salt; 16 mg/kg; oral; Female; Harlan Sprague Dawley
[31] = test system: Rat; assay: concentration in kidney after dosing; details: 12 h; dosed: Perfluorohexane-1-sulphonic acid – potassium salt; 16 mg/kg; oral; Female; Harlan Sprague Dawley
[32] = test system: Rat; assay: concentration in kidney after dosing; details: 6 h; dosed: Perfluorohexane-1-sulphonic acid – potassium salt; 16 mg/kg; oral; Female; F344
[33] = test system: Rat; assay: concentration in brain after dosing; details: 24 h; dosed: Perfluorohexane-1-sulphonic acid – potassium salt; 16 mg/kg; oral; Female; F344

CC(C)[C@]12CC(=O)[C@H](C)[C@H]1C2 [alpha-Thujone]
Details | concentration in brain [ng/g] | concentration in plasma [ng/mL]
[1] | 19.3 | –
[2] | – | 42.9
[3] | 360 | –
[4] | 996 | –
[5] | – | 176
[6] | – | 1170
[7] | – | 180
[8] | – | 162

c1ccncc1 [Pyridine]
Details | concentration in plasma [ng/mL]
[9] | 17100
[11] | 6010
[12] | 4950
[13] | 2730
[14] | 2920

[10]
Details | concentration in plasma [ng/mL]
0.5 h | 3090
6 h | 1000

C=CCc1ccc(OC)c(OC)c1 [Methyleugenol]
Details | concentration in plasma [ng/mL]
[15], 2 min | 36
[15], 3 h | 46.1
[16], 0.25 h | 9760
[16], 1.5 h | 576
[17], 2 h | 32
[17], 10 min | 268

OCC(Cl)(Cl)Cl [trichloroethanol]
[18]
Details | concentration in blood [ng/mL]
0 h | 7540
18 h | 3770
24 h | 7410
42 h | 2960
48 h | 6640
66 h | 2540
72 h | 6900
90 h | 3410
96 h | 6090

Details | concentration in blood [ng/mL]
[18], -6 h, during exposure | 222

CCC1(c2ccccc2)C(=O)NCNC1=O [Primidone]
Details | concentration in plasma [ng/mL]
[19] | 24000
[20] | 22900
[21] | 15100

O=C(c1ccccc1)c1ccc(O)cc1O [2,4-Dihydroxybenzophenone]
Details | concentration in plasma [ng/mL]
[22] | 91
[23] | 903
[24] | 266
[25] | 46.1
[26] | 103

O=C(O)COc1ccc(Cl)cc1Cl [2,4-Dichlorophenoxyacetic acid]
Details | concentration in plasma [ng/mL]
[27] | 1730

[28]
Details | concentration in plasma [ng/mL]
0.25 h | 21800
0.5 h | 8620
1 h | 1740
1.5 h | 761
2 h | 1360
2.5 h | 115
5 min | 25700
6 h | 466

O=S(=O)([O-])C(F)(F)C(F)(F)C(F)(F)C(F)(F)C(F)(F)C(F)(F)F.[K+] [Perfluorohexane-1-sulphonic acid – potassium salt]
Details | concentration in brain [ng/g] | concentration in kidney [ng/g]
[29] | – | 16700
[30] | 701 | –
[31] | – | 25000
[32] | – | 39300
[33] | 1760 | –

Reference: EPA's CvTdb concentration-time database
